Measurements published in ChEMBL document CHEMBL3352487, “Synthesis, antibacterial activity, and biological evaluation of formyl hydroxyamino derivatives as novel potent peptide deformylase inhibitors against drug-resistant bacteria” (Eur J Med Chem, 2014).

Tests used:
Type in all cases: ADME, cell-free
[1] = Fraction unbound in CD1 mouse plasma at 2 uM by equilibrium dialysis
In short: (§1)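 Pooled CD-1 mouse plasma spiked to 2 µM final, equilibrium dialysis in triplicate against 100 mM PBS pH 7.4, 4 h at 37 °C with rotation; matrix-matched samples acetonitrile-precipitated, LC-MS/MS with internal standards. Unbound = free/total ×100; recovery = (free+total)/pre-dialysis ×100.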

[2] = Drug recovery in CD1 mouse plasma at 2 uM by equilibrium dialysis; conditions: read-out: Drug recovery; in short: as §1
[3] = Protein binding in CD1 mouse plasma at 2 uM by equilibrium dialysis; conditions: read-out: PPB (converted)

Question: Which fraction unbound at 2 µM [1] does the source give for CC(=O)CC(c1ccccc1)c1c(O)c2ccccc2oc1=O (stereo not drawn) [WARFARIN] here?
Answer: 0.059

Question: And the recovery at 2 µM [2]?
Answer: 104%

Question: And the fraction unbound at 2 µM [3]?
Answer: 0.059
